Measured values: ChEMBL document CHEMBL4513216, “Probing the Open Global Health Chemical Diversity Library for Multistage-Active Starting Points for Next-Generation Antimalarials” (ACS Infect Dis, 2020)

Assay: Toxicity liver stage against HepG2, at 10uM
Assay type: cell-based
Design: test concentration 10 uM, cell line HepG2-A16-CD81EGFP
Conditions: human, HepG2-A16-CD81EGFP cells; read-out: INHIBITION
Summary of the method: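 Uninfected HepG2-A16-CD81EGFP cells, 3 × 10^3 per well, 1536-well, plated on prespotted compound at 10 μM final, parasite-free screening media added to match infected plates; puromycin 10 μM positive, DMSO 0.5% negative; run in parallel with 48 h PbLuc assay at 37 °C, 5% CO2; viability by CellTiter-Glo luminescence, normalized to controls.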

Structure (SMILES) | cytotoxicity at 10 µM [%]
COc1ccc(C(=O)Nc2c(C)nc3cccc(C)n3c2=O)cc1 | 8.1
CC(=O)Nc1ccc(OCc2noc(C(=O)N3CCCC3)n2)cc1 | -12.3
CC(C)CNC(=O)CNc1c(NCc2ccco2)c(=O)c1=O | -0.817
CS(=O)(=O)N1CCN(C(=O)c2cnn3c2OCCC3)CC1 | -3.45
Cc1cc(=O)n(CCNS(=O)(=O)c2ccccc2)cn1 | 3.33
CN(C)CC1CSCCCN1S(=O)(=O)Cc1ccc(C(F)(F)F)cc1 (configuration not stated) | -5.36
O=C(CC1CCCC1)N1CCN(c2ccc(-n3cncn3)nn2)CC1 | -11.9
CC1c2ncc(COCC3CCOCC3)n2CCN1C(=O)c1ccoc1 (configuration not stated) | 7.01
CC(C)N1CCN(C)C2(CCN(C(=O)c3ccnnc3)CC2)C1=O | 8.64
CC(C)(C)C(=O)N1CCC2(CC1)CC(Oc1ccccc1)CO2 (configuration not stated) | 4.12
c1cncc(CN2CCn3cc(Cn4cccn4)nc3C2)c1 | 4.93
CN1CC(=O)N(c2ccsc2)CC12CCN(Cc1nccn1C)C2 (configuration not stated) | -0.269
COc1cccc2c1ccn2CC(=O)N1CCCC(C(=O)O)C1 (configuration not stated) | 6.28
O=c1[nH]c2nc(N3CCOCC3)ncc2c(=O)n1-c1cccc(F)c1 | 9.32
O=c1[nH]cnc2[nH]c(N3CCOCC3)nc12 | 2.9
Cc1cnc2n(c1=O)C(CC(=O)NCc1cc(-c3cccs3)on1)CS2 (configuration not stated) | -1.51
CC(=O)N1[C@H](Cn2cncn2)C[C@@H]2CN(c3ccc(C)nn3)CC[C@@H]21 | -13.4
CS(=O)(=O)Nc1ccn(Cc2ccc(F)cc2Cl)n1 | 6.64
CCN(CC)CCNS(=O)(=O)c1cccc(CSC)c1 | -7.99
Cc1c(CN(C)C(=O)c2ccnn2C)cnn1C | -5.33
CCc1nc(NCCCOC)c2c(n1)c(C)nn2C | 2.92
Cc1nc2c(c(=O)[nH]1)CCN(Cc1ccc3c(c1)CCCN3C)C2 | -1.87
Cc1nc(-c2ccnn2C)cc(C2CCCN(S(C)(=O)=O)C2)n1 (configuration not stated) | -0.66

Structure (SMILES) | cytotoxicity at 10 µM [%]
O=C(Cn1cc(Cl)cn1)NCCN1CCC(O)(c2ccc(F)cc2)CC1 | 3.41
Cc1ncc(-c2ccccn2)c(CCNC(=O)C2CCCC2)n1 | 16.4
Nc1ncc(CN2CCC(O)(c3ccccc3F)CC2)cn1 | 1
O=C(c1cnccn1)N1CCCC(Cc2ccccn2)C1 (configuration not stated) | 6.95
Cc1cc2nccc(C3CCCN(C(=O)c4ccccc4F)C3)n2n1 (configuration not stated) | 13.6
CCc1n[nH]c(C(=O)NCCn2nccc2C)c1C | -7.28
O=C(c1cc[nH]n1)N1CCCC1c1cnccn1 (configuration not stated) | -25.4
O=S(=O)(c1ccccc1)N1CCCC(c2nccs2)C1 (configuration not stated) | -23.4
COCC(=O)N1CCCCC1c1nccc(C)n1 (configuration not stated) | -14.6
Cc1nc(C2CN(C)CCO2)cc(N2CCSCC2)n1 (configuration not stated) | -15.6
COCCN1CCC(Cc2cncc(-c3ccc(C(=O)O)cc3)n2)CC1 | -27.6
COCC(=O)N1CCCC1c1ccnc(Nc2cnccn2)n1 (configuration not stated) | -4.3
CNc1cncc(C2CCCN(S(C)(=O)=O)C2)n1 (configuration not stated) | 3.19
NC(=O)CN1CCC(NCc2cc(C(F)(F)F)ccc2Cl)CC1 | -3.01
CC(NC1(CNS(C)(=O)=O)CCCC1)c1ccccc1 (configuration not stated) | 8.43
O=C(Nc1ccc(N2CCCCC2)cn1)C1CCCN1C(=O)C1CC1 (configuration not stated) | -6.35
O=C(CCC(F)(F)F)NCC1CCCS1 (configuration not stated) | -1.58
Cc1cc(F)cc(S(=O)(=O)Nc2noc(C)n2)c1 | 3.11
Cc1noc(CCNC(=O)C2CSCN2C(=O)C2CCCC2)n1 (configuration not stated) | -45
CCOC(=O)N(C)C1CCN(Cc2csc(C)n2)CC1 | -3.37
CCNc1cc2c(nn1)CCN(C(=O)C1COc3ccccc3O1)C2 (configuration not stated) | -6.34
COCCC(=O)N(Cc1ccccn1)Cc1ccccc1C | 2.14
CC(CS(C)(=O)=O)N(C(=O)CCc1ccc(Cl)s1)C1CC1 (configuration not stated) | 1.92

Structure (SMILES) | cytotoxicity at 10 µM [%]
CCc1nc(NS(=O)(=O)c2cc(C)ccc2Br)no1 | 4.66
CC(C)CN1CCN(C(=O)c2cccnc2-n2cncn2)CC1 | 1.53
Cc1cc(CN2CCN(C(=O)Cc3ccccc3F)CC2)on1 | -4.02
Cc1ccoc1C(=O)NCCOc1ccc(C(F)(F)F)cn1 | -4.02
CC(C)c1nc(C2CCCN2C(=O)CN(C)Cc2ccccc2)no1 (configuration not stated) | -4.86
COc1cncc(N2CCN(Cc3ccco3)CC2)n1 | 0.197
CC(C)c1nc(C2CCCN2CCS(C)(=O)=O)no1 (configuration not stated) | 6.51
OCc1ccc(N2CCN(c3ncccn3)CC2)c(F)c1 | -23.8
CSc1ccc(OC(C)C(=O)Nc2cc[nH]n2)cc1 (configuration not stated) | 7.71
Cc1cc(C)n(-c2cncc(N3CCN(C(=O)C(C)(C)C)CC3)n2)n1 | -3.22
O=C(CN1CCCC1Cn1cncn1)NC(C1CC1)C1CC1 (configuration not stated) | -12.8
Cc1nc(NCC2CC2)nc2c1COCC21CCN(C)C1 (configuration not stated) | -0.722
CC(=O)N1CC[C@]2(O)CCN(Cc3nc(C)c[nH]3)C[C@@H]2C1 | -5.79
c1ccc(-c2cc(NCCCC3CCOC3)n3nccc3n2)cc1 (configuration not stated) | -0.309
CCn1ncnc1C(C)NC(=O)Cc1cc2c(cc1Cl)OCCO2 (configuration not stated) | -6.38
O=C(c1ccnc(CC2COc3ccccc3C2)c1)N1CCCC1 (configuration not stated) | 1.7
Cc1cccc(OC2CN(C(=O)C3CC(=O)N(C4CC4)C3)C2)c1 (configuration not stated) | -0.503
CC(C)n1cnnc1CN(C)C(=O)c1ccccc1-n1cncn1 | -1.49
Nc1nnc(CCNC(=O)c2cccc(C3CCCNC3)c2)s1 (configuration not stated) | 2.9
Cn1ncc2c(N3CCCN4CCC[C@H]4C3)nc(C(C)(C)C)nc21 | -128
COc1ccc(CN2CCC(CO)(Cc3ccc(Cl)cc3)CC2)c(O)c1 | -134
Cc1sc2nc(CCN)nc(N3CCS(=O)(=O)CC3)c2c1C | -44.1
CN(C)C(C(=O)NC1(CO)CCCC1)c1ccc(F)cc1 (configuration not stated) | -48.2

Structure (SMILES) | cytotoxicity at 10 µM [%]
Nc1nc2c(c(N3CCC(CCn4cccn4)CC3)n1)CCNCC2 | -4.17
NC(=O)CN1CC2(CCC1=O)CCN(Cc1ccc(F)cc1Cl)CC2 | 3.59
CCn1c(-c2ccccc2)nn(CC(=O)NCCc2c[nH]cn2)c1=O | -2.99
O=C(CCN1CCNCC1)N1CCC2(CC1)c1ccccc1CC2O (configuration not stated) | -9.43
CCc1cc(N(C)Cc2nonc2C)nc(N(C)C)n1 | -6.32
CCCN1CCC(Cc2nn3c(C(C)C)nnc3s2)CC1 | -6.17
O=C1CC[C@H]2CN(Cc3cccc(F)c3)CC[C@H]2N1CCc1c[nH]cn1 | -1.04
O=C(Nc1ccc(F)cc1)N1CCC2(CCC(=O)N(C3CC3)C2)CC1 | 5.54
O=C(NCc1nc(-c2ncccn2)no1)c1ccc(C2CCCO2)s1 (configuration not stated) | 0.774
COc1ccc(/C=C/CN2CCC3(C2)CN(C)C(=O)O3)cc1 (configuration not stated) | 0.313
CNC(=O)CN(C)c1nc(-c2ccncc2)nc2c1CCN(C(C)=O)C2 | -5.13
CC1CN(C)c2ccccc2N(C(=O)c2ccc(=O)n(C)c2)C1 (configuration not stated) | -3.51
NC(=O)Cn1cc(NC(=O)N2CCC(c3ccccc3)CC2)cn1 | -7.69
CC(C)(C)C(O)CN1CCN(C(=O)c2ccc3c(c2)COC3)CC1 (configuration not stated) | -2.42
CCc1noc(C)c1C(=O)N1CCCC1c1c(C)nn(C)c1C (configuration not stated) | -6.97
c1coc(-c2noc(CN3CCCC3Cn3cncn3)n2)c1 (configuration not stated) | -0.282
CN(Cc1ccsc1)C(=O)Nc1ccc(S(C)(=O)=O)cc1 | -4.77
CCOc1ccnc(N2CCN(C(=O)c3cnc[nH]3)CC2)n1 | -2.06
CCc1nc(CN(C)CC(N)=O)cs1 | -8.9
CC(C)c1nc(CN(CC(N)=O)C(C)C)cs1 | -14.4
Cc1cccc(C(=O)N2CCN(C(=O)Cc3ccccn3)CC2)c1C | -12.3
Cc1cnn(CC2CCCN2C(=O)c2cccnc2-n2cncn2)c1 (configuration not stated) | -3.29
CC(C)(C)c1nc(CN2CCCC2CCc2ccccc2)no1 (configuration not stated) | -5.95

Structure (SMILES) | cytotoxicity at 10 µM [%]
CCn1cnnc1CNC(=O)N1CCN(c2cccc(OC)c2)CC1 | -8.62
Cc1ccc(NC2CCN(C(=O)c3ccsc3)CC2)nn1 | -9.08
Cc1cc(CN(C)C(=O)c2cc3c([nH]c2=O)CCCC3=O)no1 | -3.59
COc1ccccc1C1(C(=O)NCCN2CCOCC2)CCOCC1 | -11.6
O=C(CCCOc1ccccc1Cl)N1CCCC(n2cncn2)C1 (configuration not stated) | -0.0868
CCc1nc(CN2CCCC(NCc3nc4cccnc4[nH]3)C2)no1 (configuration not stated) | 1.92
CN1CCOC(CNCc2nc(-c3ccccc3)cs2)C1 (configuration not stated) | -11.5
COc1ncccc1NC(=O)C1CCN(S(C)(=O)=O)CC1 | -5.74
COc1cccc(-c2nc(CNCCn3cccn3)cs2)c1 | 2.43
c1csc(CN2C[C@@H]3COC[C@]3(COCc3ccncc3)C2)c1 | 18
COc1ccc(CN2CCOC3(CCCN(c4nnc(C)o4)C3)C2)cc1 (configuration not stated) | -23.6
Cc1cccc(CN2CCC[C@@H]3CN(C(=O)c4ccco4)C[C@@H]32)n1 | -3.49
Cc1nc(CN2CCC3(CC2)C(=O)N(C)CCN3C)cs1 | 4.37
Cc1nc(CN2CCO[C@@H]3CC(COc4ccccn4)C[C@H]32)cs1 (some centres not stated) | 8.57
COc1ccc(OCc2sc(C3(O)CCCNCC3)nc2C)cc1 (configuration not stated) | -3.66
O=C(NCc1ccccn1)[C@H]1COC[C@H]2CN(Cc3ccoc3)C[C@H]21 | 1.54
CC1N(CC2CC2)C(=O)COC12CCN(Cc1nccs1)CC2 (configuration not stated) | -8.19
O=C(Cc1ccsc1)N1Cc2nc(CN3CCCCC3)oc2C1 | 7.19
c1cncc(COC[C@H]2CC[C@H]3[C@H](CCN3Cc3cccs3)O2)c1 | 3.45
O=c1[nH]c2cn(-c3ccc(Br)cc3)c(=O)n2[nH]1 | -5.51
